Data published in ChEMBL document CHEMBL1145834, “Novel selective hindlimb vasodilators: synthesis and biological activity of 1-acyl-4-aminopiperidine derivatives” (2003).

Assays:
Format in all cases: functional, Canis lupus familiaris
[1] = species: Canis familiaris; assay: Vasodilatory activity (at 100 nmol) relative to nifedipine (at 10 nmol) by coronary artery blood flow (CBF) in isolated blood perfused canine heart preparations.
Outline: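 The canine heart was isolated after pentobarbital (30 mg/kg iv), heparin (500 U/kg) and exsanguination. A septum–papillary muscle preparation was perfused with donor-dog blood via the anterior septal artery at constant 100 mmHg. It was preloaded to 2 g and paced at 120/min with 5 ms pulses at 1.2× threshold. Septal artery flow was read by electromagnetic flowmeter as CBF, and drugs were given intra-arterially. Ratio = effect of test compound (100 nmol) / effect of nifedipine (10 nmol). Means ± SE, n = 3 or 1.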

[2] = species: Canis familiaris; assay: Vasodilatory activity (at 10 nmol) relative to nifedipine (at 1 nmol) by femoral artery blood flow (FBF) in autoperfused canine femoral artery preparations.
Outline: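 Dogs were anesthetized with pentobarbital (30 mg/kg iv, then 4 mg/kg/h infusion) and heparinized (700 U/kg, then 100 U/kg/h). The right femoral artery was autoperfused with carotid blood at 90 mL/min by pump. Flow was read by electromagnetic flowmeter in the circuit, and drugs were given intra-arterially by microsyringe. Ratio = effect of test compound (10 nmol) / effect of nifedipine (1 nmol). Means ± SE, n = 3 or 1.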

[3] = system: Canis familiaris; assay: Cardiovascular effect upon coronary artery blood flow(CBF) in anesthetized open-chest dogs at a dose of 10 ug/ kg administered intravenously
Outline: (§1)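 Mongrel dogs anesthetized with pentobarbital sodium 30 mg/kg, open chest. Parameters allowed to stabilize, then drug given as single 10 μg/kg iv dose via femoral vein cannula. FBF and CBF expressed as % change from predose value; BP as change from predose value. Means ± SE, n = 3.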

[4] = system: Canis familiaris; assay: Cardiovascular effect upon blood pressure(BP) in anesthetized open-chest dogs at a dose of 10 ug/ kg administered intravenously; outline: as §1
[5] = system: Canis familiaris; assay: Cardiovascular effect upon femoral artery blood flow(FBF) in anesthetized open-chest dogs at a dose of 10 ug/ kg administered intravenously; outline: as §1

SMILES | CBF Ratio [1] | FBF Ratio [2] | CBF % change [3] | BP [4] [mmHg] | FBF % change [5] | CBF Ratio [3] | FBF Ratio [5]
CCC(=O)Nc1c(C)cc(C(=O)N2CCC(N(C)CCc3ccccc3)CC2)cc1[N+](=O)[O-] | 0.09 | 0.24 | – | – | – | – | –
CCc1cc(C(=O)N2CCC(N(C)CCc3ccccc3)CC2)cc2c1NC(=O)CC2.O=C(O)C(=O)O | 0.18 | 1.07 | 15 | -26 | 54 | – | –
Cc1cc2c(cc1C(=O)N1CCC(N(C)CCc3ccccc3)CC1)CCC(=O)N2.O=C(O)C(=O)O | 0.02 | 3.01 | 11 | -13 | 41 | – | –
CCc1cc(C(=O)N2CCC(N(C)CCc3ccccc3)CC2)cc2ccc(O)nc12.O=C(O)C(=O)O | 0.18 | 0.96 | 26 | -22 | 78 | – | –
COc1cc2nc(O)ccc2cc1C(=O)N1CCC(N(C)CCc2ccccc2)CC1 | 0.04 | 1.07 | 7 | -9 | 26 | – | –
CN(CCc1ccccc1)C1CCN(C(=O)c2cc3c(c([N+](=O)[O-])c2)NC(=O)CC3)CC1 | 0.28 | 0.68 | – | – | – | – | –
CN(CCc1ccccc1)C1CCN(C(=O)c2ccc3c(c2)NC(=O)CC3)CC1 | 0.07 | 0.19 | – | – | – | – | –
CCC(=O)Nc1ccc(C(=O)N2CCC(N(C)CCc3ccccc3)CC2)cc1 | 0.02 | 1.23 | 5 | -7 | 38 | – | –
CCC(=O)Nc1cc(C)c(C(=O)N2CCC(N(C)CCc3ccccc3)CC2)cc1C.Cl | 0 | 0.49 | – | – | – | – | –
CN(CCc1ccccc1)C1CCN(C(=O)C2CC(=O)Nc3ccccc32)CC1.Cl (stereo not drawn) | 0.01 | 0.85 | 13 | -15 | 101 | – | –
CN(CCc1ccccc1)C1CCN(C(=O)c2cccc3c2NC(=O)CC3)CC1.Cl | 0.09 | 0.62 | – | – | – | – | –
CCC(=O)Nc1c(C)cc(C(=O)N2CCC(N(C)CCc3ccccc3)CC2)cc1OC.Cl | 0 | 0.7 | – | -14 | – | 11 | 48
Cc1cc(C(=O)N2CCC(N(C)CCc3ccccc3)CC2)cc2c1NC(=O)CC2.Cl | 0.14 | 0.67 | 13 | -26 | 32 | – | –
CCC(=O)Nc1ccc(C(=O)N2CCC(N(C)CCc3ccccc3)CC2)c(C)c1C.Cl | 0 | 0.43 | – | – | – | – | –
CN(CCc1ccccc1)C1CCN(C(=O)c2ccc3c(c2)CCC(=O)N3)CC1.Cl | 0 | 1.64 | 11 | -9 | 38 | – | –
CN(CCc1ccccc1)C1CCN(C(=O)c2cccc3nc(O)ccc23)CC1.Cl | 0.01 | 0.32 | – | – | – | – | –
CC(C)c1cc(C(=O)N2CCC(N(C)CCc3ccccc3)CC2)cc2c1NC(=O)CC2.Cl | 0.25 | 1.13 | 15 | -19 | 73 | – | –
COc1cc(C(=O)N2CCC(N(C)CCc3ccccc3)CC2)cc2ccc(O)nc12.Cl | 0.04 | 1.36 | 10 | -10 | 55 | – | –
CCC(=O)Nc1ccc(C(=O)N2CCC(N(C)CCc3ccccc3)CC2)cc1Cl.Cl | 0.16 | 1.71 | – | – | – | – | –
CCC(=O)Nc1c(C)cc(C(=O)N2CCC(N(C)CCc3ccccc3)CC2)cc1Cl.Cl | 0.08 | 0.1 | – | – | – | – | –
CCC(=O)Nc1ccc(C(=O)N2CCC(N(C)CCc3ccccc3)CC2)cc1[N+](=O)[O-].Cl | 0.26 | 0.29 | – | – | – | – | –
CCCc1cc(C(=O)N2CCC(N(C)CCc3ccccc3)CC2)cc2ccc(O)nc12.Cl | 0.35 | 1.61 | 8 | -22 | 67 | – | –
CN(CCc1ccccc1)C1CCN(C(=O)c2cc([N+](=O)[O-])c3nc(O)ccc3c2)CC1.Cl | 1.15 | 1.6 | 9 | -21 | 32 | – | –
COc1cc2c(cc1C(=O)N1CCC(N(C)CCc3ccccc3)CC1)CCC(=O)N2.Cl | 0 | 1.98 | 8 | -8 | 26 | – | –
COC(=O)C1=C(C)NC(C)=C(C(=O)OC)C1c1ccccc1[N+](=O)[O-] [NIFEDIPINE] | – | – | 104 | -37 | -28 | – | –
